Compound activity deposited in PubChem by The Scripps Research Institute Molecular Screening Center.
Shown are actives, neighbours in structure and some others; about 2% of the full set was active somewhere.
DNA FID counter: compounds displacing fluorescent DNA intercalator, primary screen, artefact control for HCV NS3 helicase inhibitor project, biochemical, FID fluorescence; inhibition, % at 7.9 µM; actives 0.17% (n = 290,000); DNA fluorescent intercalator displacement; in the data active = inhibition above about 37%;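 also: 0% = vehicle and 100% = reference compound; higher means more ethidium bromide displaced from hairpin DNA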
ZTA DNA inh: ZTA (EBV) inhibition in EBNA-1 counter-screen | ZTA-DNA binding, fluorescence polarization | P03206 | actives 0.15% (n = 320,000) | inhibition, % at 11 µM; in the data active = inhibition above about 33%
Target sequence (P03206 whole entry, looked up): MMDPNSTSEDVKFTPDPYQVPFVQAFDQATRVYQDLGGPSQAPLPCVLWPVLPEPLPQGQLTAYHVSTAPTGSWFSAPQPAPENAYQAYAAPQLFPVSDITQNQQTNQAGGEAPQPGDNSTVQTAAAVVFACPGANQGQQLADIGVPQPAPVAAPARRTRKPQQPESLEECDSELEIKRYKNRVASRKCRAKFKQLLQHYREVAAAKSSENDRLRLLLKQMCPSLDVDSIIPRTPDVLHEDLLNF
EBNA-1 inh: EBNA-1 DNA-binding inhibitors, primary screen, biochemical, fluorescence polarization; actives 0.34% (n = 300,000); inhibition, % at 14.8 µM; in the data active = inhibition above about 28%
NS3 helicase inh: inhibitors of HCV NS3 helicase, primary screen, biochemical, Cy5 molecular beacon fluorescence | Hepatitis C virus NS3 helicase | NS3 helicase DNA unwinding | inhibition, % at 10.9 µM | actives 0.56% (n = 290,000) | AID 1800, 2009;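 active = inhibition above the mean of all tested compounds plus 3 SD, set per campaign, cut at about 35% in these data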;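 also: 0% = DMSO wells and 100% = thioflavine S control wells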
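System: NS3 helicase fragment of HCV / Schedule: 1 h at 25 °C / Control set: DMSO alone as 0% and 110 µM thioflavine S as 100% / Reagent: Cy5/quencher beacon DNA duplex and ATP to start / Technique: Cy5 fluorescence / Replication: singlicate / Evaluation: % inhibition of end-to-start signal ratio versus controls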
GPR7 antagonist: GPR7 receptor antagonists, primary screen, cell-based, fluorescence, single concentration; GPR7-expressing cells, fluorescence antagonist assay; inhibition, % at 4.4 µM; actives 1.1% (n = 290,000); AID 1861, 2009; in the data active = inhibition above about 16%, passing the limit was not always enough;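 also: cells stimulated with the agonist NPW; 0% = agonist with vehicle and 100% = vehicle without agonist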
Target sequence (P48145 whole entry, looked up): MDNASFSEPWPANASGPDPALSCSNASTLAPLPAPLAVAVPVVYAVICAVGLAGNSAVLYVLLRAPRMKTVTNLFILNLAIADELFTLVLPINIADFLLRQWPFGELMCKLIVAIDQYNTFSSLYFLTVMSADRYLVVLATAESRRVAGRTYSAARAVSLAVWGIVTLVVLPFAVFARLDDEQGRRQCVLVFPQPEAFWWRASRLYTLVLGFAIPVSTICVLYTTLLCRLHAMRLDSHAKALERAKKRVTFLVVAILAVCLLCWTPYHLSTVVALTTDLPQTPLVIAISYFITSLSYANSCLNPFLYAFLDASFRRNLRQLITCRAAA
EBNA-1 confirm: EBNA-1 DNA-binding inhibitors, retest, confirmation, biochemical, fluorescence polarization, triplicate; shares compounds with EBNA-1 inh; Recombinant EBNA-1 DBD, Cy5-DNA fluorescence polarization; inhibition, % at 14.8 µM; actives 35% (n = 830);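 active = mean inhibition across replicates above a set limit taken from the earlier primary screen, cut at about 28% in these data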;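 also: plate controls were EBNA-1 protein with DMSO for no effect and wells lacking EBNA-1 for full effect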
ZTA DNA inh trip: EBV Zta DNA binding inhibitors, counter-screen for EBNA-1 inhibitor project, biochemical, fluorescence polarization, triplicate. shares compounds with EBNA-1 inh. Zta-ZRE DNA binding, Cy5 fluorescence polarization. AID 2328, 2010. inhibition, % at 11.1 µM. 830 tested, under 10 active;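 active = mean inhibition over triplicates above a set limit taken from the primary EBNA-1 screen, cut at about 37% in these data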;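 also: purified full length Zta protein with Cy5 labeled ZRE DNA probe; 0% = Zta with DMSO and 100% = wells lacking Zta protein; inhibitors lower polarization by freeing the labeled DNA probe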
An asterisk follows results filed as active; / = no result shown.

SMILES | DNA FID counter | ZTA DNA inh | EBNA-1 inh | NS3 helicase inh | GPR7 antagonist | EBNA-1 confirm | ZTA DNA inh trip
Cn1cc(/C=C2/SC(=O)N(CC(=O)Nc3ccc4c(c3)OCO4)C2=O)c2ccccc21 | 2 | 3 | 56* | -4 | -7 | 64* | 14
CC1O[C@@H](O[C@H](C)CC[C@@H](C)O)C(O)C[C@H]1O (stereo partly specified) | / | -2 | 11 | / | / | / | /
CCOc1ccc(C(=O)NCCCCNC(=O)c2ccc(OCC)cc2)cc1 | -25 | -6 | 28* | -9 | -6 | 25 | 0
O=C(COC(=O)c1cc(NS(=O)(=O)c2cccs2)ccc1O)Nc1cc(Cl)ccc1Cl | -4 | 12 | 36* | 9 | -12 | 15 | 6
Cc1ccc(CNC(=O)c2ccc3nc4[nH]c5ccccc5c4nc3c2)cc1 | 0 | / | / | -4 | 1 | / | /
O=C(Nc1ccc2oc(-c3ccccc3)nc2c1)c1ccccc1F | -10 | 12 | 35* | -5 | 5 | -3 | -2
CCN1C(=O)c2cccc3c(S(=O)(=O)Nc4ccc(OC)cc4OC)ccc1c23 | -11 | 1 | 32* | -14 | -6 | 2 | 9
COc1cccc(C2CC(c3ccccc3Cl)n3nc(N)nc3N2)c1 (stereo unspecified) | -20 | -2 | -8 | -7 | 6 | / | /
CCCNC(=O)NC(=O)CN1C(=O)NC(C)(c2ccc3ccccc3c2)C1=O (stereo unspecified) | -24 | -16 | -10 | -9 | -1 | / | /
Cc1cccc(COC(=O)Nc2ccc(NC(=O)c3ccccc3Cl)cc2)c1 | -10 | -13 | 48* | -9 | 0 | 5 | -5
O=C(Cn1nc(C(=O)O)c2ccccc2c1=O)Nc1nc(-c2ccccc2)cs1 | -5 | -2 | 32* | -3 | -3 | 30* | 1
CCN1CCN(C(=O)C(C)Sc2nnc3nc(C)cc(C)n23)CC1 (stereo unspecified) | / | -5 | / | / | / | / | /
CCN(CC(=O)NCc1ccc(Cl)cc1)C(=O)C(C)Sc1ccccc1 (stereo unspecified) | -33 | 4 | 17 | -5 | -2 | / | /
Cc1ccc(C2CC(c3cccs3)=NN2C(=O)CSc2nc(=O)n3cc(C)ccc3n2)cc1 (stereo unspecified) | / | -4 | 42* | / | / | 2 | 7
Cc1cccc(N(C(=O)c2snc(C(N)=O)c2N)C(C(=O)NCC2CCCO2)c2ccc(N(C)C)cc2)c1C (stereo unspecified) | -14 | 14 | 40* | -19 | -13 | 97* | 10
Cc1cc(C)c2cc(C#N)c(SCC(=O)Nc3ccc4c(c3)OCO4)nc2c1 | 2 | -2 | 32* | -1 | -7 | 50* | 1
COc1ccc(CNc2nc(NCc3ccc(OC)cc3)n(C(C)=O)n2)cc1 | -4 | 0 | 65* | 10 | 3 | 72* | 9
CN1CCN(c2ccc(Cl)cc2NC(=O)CN2C(=O)NC(C)(c3ccccc3)C2=O)CC1 (stereo unspecified) | / | -21 | -8 | / | / | / | /
CCNc1ccc(C(=O)OC(C(=O)NC(N)=O)C(C)C)cc1[N+](=O)[O-] (stereo unspecified) | 1 | 0 | 33* | -2 | -7 | -11 | -5
CCOc1ccc(S(=O)(=O)Nc2ccc(C(=O)N3CC(C)OC(C)C3)cc2)cc1 (stereo unspecified) | / | 14 | -3 | / | / | / | /
O=C(c1cccs1)N1CCN(C23CC4CC(CC(C4)C2)C3)CC1 | -6 | 8 | 7 | 0 | -8 | / | /
CCNc1ccc(Br)cc(C(=O)/C=C/c2ccc(Cl)cc2)c1=O | -11 | 8 | -2 | 28 | 5 | / | /
Cc1onc(-c2ccccc2)c1-c1nnc(CN2CCN(S(=O)(=O)c3ccccc3F)CC2)o1 | / | 3 | / | / | / | / | /
Cc1ccc(NC(=O)COC(=O)/C=C/c2cccs2)cc1 | -7 | -1 | 39* | -4 | -1 | 11 | 8
O=C(Nc1c2c(nn1-c1ccc([N+](=O)[O-])cc1)CS(=O)(=O)C2)c1ccccc1F | 0 | -6 | -4 | 6 | -11 | / | /
SMILES | DNA FID counter | ZTA DNA inh | EBNA-1 inh | NS3 helicase inh | GPR7 antagonist | EBNA-1 confirm | ZTA DNA inh trip
Cc1csc(NC(=O)CSc2nc3sc(C)c(C)c3c(=O)[nH]2)n1 | 3 | 4 | 53* | -8 | -11 | -2 | -13
Cc1ccc(NC(=O)c2cnccn2)cc1C | -3 | 6 | 8 | -7 | -1 | / | /
CCn1cc(/C=N/NC(=O)c2cc3c(ccc4ccccc43)o2)c2ccccc21 | 2 | -2 | 62* | 5 | 5 | 8 | 10
Cc1cc(C)cc(C(=O)NCC(=O)NNC(=O)CSc2ccccc2F)c1 | / | 3 | / | / | / | / | /
C(=N\Nc1nc(N2CCCC2)nc(N2CCCC2)n1)/c1ccccc1OCc1ccccc1 | -9 | -16 | 38* | 0 | -12 | 24 | -2
Cc1ccsc1C(=O)NCCc1c[nH]c2ccccc12 | -11 | 1 | 0 | 1 | 5 | / | /
COc1cc(C(=O)NNC(=S)NC(=O)/C=C/c2ccccc2)cc(OC)c1OC | -22 | -4 | 77* | 8 | -11 | 35* | 4
COc1ccc(CCNC(=O)CCCc2ccccc2)cc1OC | -21 | -18 | -9 | 9 | -1 | / | /
CC(C)N(CCO)Cc1nc(C(c2ccccc2)c2ccccc2)no1 | -34 | -21 | 3 | 6 | -6 | / | /
CN1CCN(c2nc(-c3ccccn3)nc3ccccc23)CC1 | 21 | -6 | 63* | 7 | -5 | 5 | -2
COc1ccc(NC(=O)COC(=O)C2CC(=O)N(CCc3ccc(OC)c(OC)c3)C2)cc1Cl (stereo unspecified) | / | 4 | / | / | / | / | /
Oc1ccccc1/C=N/n1c(COc2ccccc2)n[nH]c1=S | -27 | -13 | -3 | 20 | -2 | / | /
CCCN1Cc2cccc(C(=O)Nc3ccc(-c4nc5ccccc5[nH]4)cc3)c2C1=O | -2 | -6 | 58* | 7 | 3 | 51* | 3
COc1ccc(NC(=O)Nc2ccccc2F)cc1Cl | 3 | -22 | 89* | 1 | 3 | 22 | 14
COc1ccc2c(CC(=O)OCC(=O)Nc3cccc(C)c3)coc2c1 | / | -7 | / | / | / | / | /
Cc1ccc(N2C(=O)CC(N(CCc3ccccc3)C(=S)Nc3ccc(N(C)C)cc3)C2=O)cc1 (stereo unspecified) | -11 | 10 | 57* | -6 | -14 | 18 | -3
